Compounds with a hit are over-represented: about 3.2% of the library has one in this group of screens.
NR2E3 ag-1: inhibitors of NR2E3-RetCOR corepressor binding, primary screen, NR2E3 agonist project, biochemical, TR-FRET, GST-NR2E3, biotin-RetCOR | 1536-well | inhibition of corepressor binding, % at 4.78 µM | actives 0.12% (n = 320,000) | Photoreceptor-specific nuclear receptor (Homo sapiens), Q9Y5X4;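 active = percent inhibition above the cutoff of mean plus 3 SD of all tested compounds, set per screening campaign, cut at about 20% in these data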
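Material – GST-tagged NR2E3 plus biotinylated RetCOR corepressor · Quantity – NR2E3 fusion 1.35 nM · Times – 5 h incubation at 4 °C · Medium – pH 7.5 Tris-based buffer · Technique – TR-FRET, Eu(K)-anti-GST donor, streptavidin-D2 acceptor, ex 340, em 617/671 nm · Benchmarks – high control biotin, low control 0.6% DMSO · Format – 1536-well plates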
GASC-1 inh: inhibitors of GASC-1 histone demethylase, primary screen, biochemical, fluorescence, DELFIA europium | GST-JMJD2C(1-420) H3K9me3 demethylation | inhibition, % at 2.35 µM | actives 0.069% (n = 330,000) | AID 2099, 2009;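 active = more than half of a compound's replicate wells show inhibition beyond 50%, single wells judged on their own value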;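 also: signal counts dimethyl H3K9 product captured on neutravidin plate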
Target sequence (Q9H3R0 1-420 limits assumed): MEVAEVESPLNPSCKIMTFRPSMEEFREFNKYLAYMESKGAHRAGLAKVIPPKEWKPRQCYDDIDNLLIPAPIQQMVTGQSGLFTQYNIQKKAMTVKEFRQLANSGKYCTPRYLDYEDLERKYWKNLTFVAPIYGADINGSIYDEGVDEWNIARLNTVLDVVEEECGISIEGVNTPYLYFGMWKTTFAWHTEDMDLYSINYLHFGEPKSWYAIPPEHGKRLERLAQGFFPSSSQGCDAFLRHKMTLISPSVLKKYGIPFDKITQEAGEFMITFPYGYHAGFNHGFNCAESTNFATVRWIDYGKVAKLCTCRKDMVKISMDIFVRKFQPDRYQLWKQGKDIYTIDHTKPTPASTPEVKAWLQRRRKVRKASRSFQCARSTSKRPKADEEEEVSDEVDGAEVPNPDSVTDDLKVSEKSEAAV
DAX1 inh-1: DAX1 (NR0B1) inhibitors, primary screen, cell-based, HEK293, Gal4-DAX1, luciferase luminescence; HEK293 Gal4-DAX1 luciferase reporter; inhibition, % at 6.75 µM; actives 0.99% (n = 340,000);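 active = inhibition above the mean over all tested compounds plus 3 SD, cut at about 4.2% in these data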;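 also: inhibition shows as a rise in luminescence from relieved DAX1 repression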
Target sequence (P51843 207-470 limits assumed): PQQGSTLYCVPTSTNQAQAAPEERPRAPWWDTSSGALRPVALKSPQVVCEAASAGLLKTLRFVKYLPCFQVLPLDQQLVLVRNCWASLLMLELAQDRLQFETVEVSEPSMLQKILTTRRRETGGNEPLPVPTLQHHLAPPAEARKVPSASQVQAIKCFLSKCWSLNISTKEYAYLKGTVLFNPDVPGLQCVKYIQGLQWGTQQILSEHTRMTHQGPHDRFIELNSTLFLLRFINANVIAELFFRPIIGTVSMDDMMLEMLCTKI
SMARCA2 activ: SMARCA2 (BRM) function activators, primary screen, cell-based, luminescence, high throughput; MG213 cells, MMTV-luciferase reporter, dexamethasone, overnight; actives 1% (n = 370,000); activation, % at 9.1 µM; in the data active = activation above about 7.8%
NR2E3 ag-2: NR2E3 agonists in two-hybrid cells, primary screen, cell-based, luminescence, CHO-S, Gal4-NCOR/VP16-NR2E3; Photoreceptor-specific nuclear receptor (Homo sapiens), Q9Y5X4; luciferase; inhibition of corepressor binding, % at 3.98 µM; actives 0.35% (n = 360,000);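 active = inhibition above the mean of all tested compounds plus 3 SD, cut at about 70% in these data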;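 also: higher means lower luciferase signal from less NR2E3 corepressor binding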
DAX1 inh-2: DAX1 (NR0B1) inhibitors on StAR promoter, primary screen, cell-based, luminescence, SF-1 (NR5A1), full-length DAX-1. actives 1.1% (n = 370,000). AID 652010, 2013. inhibition, % at 6.8 µM. HEK293T StAR-luciferase reporter, SF-1/DAX-1 repression relief;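 active = inhibition above the mean over all tested compounds plus 3 SD, cut at about 3.6% in these data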;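 also: higher inhibition means more luminescence from relief of DAX-1 repression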
NR2E3 agonist cf: NR2E3 agonists, confirmation, biochemical, TR-FRET | shares compounds with NR2E3 ag-1 | cell-free NR2E3 corepressor release, 5 h | activation (reported as inhibition), % at 3.98 µM | actives 39% (n = 360) | AID 2379, 2010; in the data active = activation above about 20%
PPARg-NCOR2 ag: agonists of PPARg-NCOR2 corepressor interaction, counter-screen for NR2E3 agonist project, biochemical, TR-FRET | shares compounds with NR2E3 ag-1 | TR-FRET PPARg-NCOR2 coregulator interaction | inhibition, % at 3.98 µM | actives 45% (n = 360); in the data active = inhibition above about 20%
Large screens that a line does not name were inactive (follow-up assays come after a bar, where shown).

N#Cc1c(-c2ccco2)nc(SCC(=O)Nc2cccc(Cl)c2)[nH]c1=O	NR2E3 ag-1 25.9 | NR2E3 agonist cf inactive | PPARg-NCOR2 ag 22.3
COC(=O)C[C@H]1CC[C@@H]2[C@@H](COc3ccc(NC(=O)C4CCCCC4)cc3C(=O)N2C)O1	none (no result: NR2E3 ag-1, GASC-1 inh, DAX1 inh-1, NR2E3 ag-2)
COc1ccc(/C=N/NC(=O)C(=O)N2CCN(c3ccccc3OC)CC2)cc1	NR2E3 ag-1 30.1 | NR2E3 agonist cf inactive | PPARg-NCOR2 ag inactive
CN1CCN(NC(=O)c2cc(-c3ccc(Br)s3)nc3ccccc23)CC1	NR2E3 ag-1 26.5 | NR2E3 agonist cf inactive | PPARg-NCOR2 ag 19.9
CC(C)[C@H]1Cn2nncc2Cn2c3ccccc3c(=O)n21	none (no result: NR2E3 ag-1, GASC-1 inh, DAX1 inh-1, NR2E3 ag-2)
O=C1c2ccccc2C(=O)c2[nH]cnc21	none (no result: NR2E3 ag-1)
COc1ccccc1CCC[C@H](CCS(=O)(=O)C(C)C)CC1CCCCC1	none (no result: NR2E3 ag-1, GASC-1 inh, DAX1 inh-1, NR2E3 ag-2)
O=C(O)c1ccc2c(c1)C(=O)/C(=C\c1ccco1)C2=O	NR2E3 ag-1 38.1 | NR2E3 agonist cf inactive | PPARg-NCOR2 ag 26.4
CCOc1ccccc1C(=O)N1CCC(Oc2cccnc2)CC1	none (no result: NR2E3 ag-1, GASC-1 inh, DAX1 inh-1, NR2E3 ag-2)
CCOC(=O)N1CCN(c2ncnc3c2[nH]c2ccc(OC)cc23)CC1	none
O=c1[nH]c(CN2CCN(c3ncccn3)CC2)nc2c(Br)cc(Br)cc12	NR2E3 ag-1 26.8 | NR2E3 agonist cf inactive | PPARg-NCOR2 ag 24.6
Cc1csc(NC(=O)c2cnccn2)n1	none
COc1ccc(S[C@]2(C(=O)N3CCCC3)CC(=O)N(C(=O)C3CC3)[C@@H]2c2ccc(OC)cc2)cc1	none (no result: NR2E3 ag-1, GASC-1 inh, DAX1 inh-1, NR2E3 ag-2)
O=C(CCc1ccccc1)N[C@H]1[C@H](O)CCC[C@]12C(=O)N(Cc1ccccc1)c1ccccc12	none (no result: NR2E3 ag-1, GASC-1 inh, DAX1 inh-1, NR2E3 ag-2)
O=C(Nc1ccccc1)c1ccc(S(=O)(=O)Nc2cccc(O)c2)cc1	none
COc1ccc2nc(C)cc(SCC(=O)Nc3c(C)cc(C)cc3C)c2c1	NR2E3 ag-1 35.9 | NR2E3 agonist cf inactive | PPARg-NCOR2 ag inactive
CS(=O)(=O)N1CCN(c2ccc(Cl)cc2[N+](=O)[O-])CC1	NR2E3 ag-1 41.7 | NR2E3 agonist cf inactive | PPARg-NCOR2 ag inactive
Cc1ccc(C(O)c2ncc(-c3ccc(Cl)cc3)[nH]2)cc1F (stereo not given)	none (no result: NR2E3 ag-1, GASC-1 inh, DAX1 inh-1)
CN(Cc1ccccc1)C(=O)OCc1cn(Cc2ccc(F)cc2F)nn1	none (no result: NR2E3 ag-1, GASC-1 inh, DAX1 inh-1, NR2E3 ag-2)
C=CCN1[C@H](C#N)[C@@H](c2ccc(C#Cc3ccccc3OC)cc2)[C@H]1CO	none (no result: NR2E3 ag-1, GASC-1 inh, DAX1 inh-1, NR2E3 ag-2)
O=c1[nH]c(CN2CCN(c3ccccn3)CC2)nc2c(Br)cc(Br)cc12	none
CC1Cc2nc(SCC(=O)Nc3nccs3)n(C)c(=O)c2S1 (stereo not given)	NR2E3 ag-1 21.4 | NR2E3 agonist cf inactive | PPARg-NCOR2 ag inactive
COc1ccc(-c2nnc(SCC(=O)N/N=C(\C)c3ccc(-c4ccccc4)cc3)n2-c2ccc(C)cc2)cc1	none (no result: NR2E3 ag-1, GASC-1 inh, DAX1 inh-1, NR2E3 ag-2)
CCCCOCCCNC(=O)C[C@H]1C[C@@]2(C(=O)OC)C(=C[C@H](COCc3ccccc3)O[C@@H]2C)N(Cc2ccco2)C1=O	none (no result: NR2E3 ag-1, GASC-1 inh, DAX1 inh-1, NR2E3 ag-2)
COc1ccc(NC(=O)c2cncn2-c2ccccc2)cc1	none
O=C(NCCc1ccc(F)cc1)c1ccc(Sc2ccccc2Cl)c([N+](=O)[O-])c1	none (no result: NR2E3 ag-1, GASC-1 inh, DAX1 inh-1, NR2E3 ag-2)
Cc1ccc(S(=O)(=O)N(C(=O)c2ccncc2)c2ccc(OC(=O)c3ccncc3)c3ccccc23)c(C)c1	none (no result: SMARCA2 activ, DAX1 inh-2)
Nc1[nH]c2cc(Cl)ccc2c1C(=O)NCCc1ccc(Cl)cc1	none (no result: NR2E3 ag-1, GASC-1 inh, DAX1 inh-1, NR2E3 ag-2)
O=C(CSc1nnc(COc2ccc(Cl)cc2)n1Cc1ccco1)Nc1ccc(OCc2ccccc2)cc1	none (no result: NR2E3 ag-1, GASC-1 inh, DAX1 inh-1, NR2E3 ag-2)
COC(=O)c1c(NC(=S)Nc2cc(OC)c(Cl)cc2OC)sc2c1CCCCC2	NR2E3 ag-1 19.8 | NR2E3 agonist cf inactive | PPARg-NCOR2 ag inactive
CCN1CCN(Cc2ccc(NC(=O)c3ccc(C)c(NC(=O)c4nccn4C)c3)cc2C(F)(F)F)CC1	none
CCCCOC(=O)CSC1=C(C#N)C(c2ccccc2OCC)C(C#N)C(=O)N1 (stereo not given)	NR2E3 ag-1 21.8 (no result: SMARCA2 activ, DAX1 inh-2) | NR2E3 agonist cf inactive | PPARg-NCOR2 ag 36.5
CS(=O)(=O)Nc1ccc(-c2n[nH]c(=S)n2-c2ccccc2)cc1	NR2E3 ag-1 26.8 | NR2E3 agonist cf inactive | PPARg-NCOR2 ag inactive
C[C@H]1COc2cc(Br)ccc2S(=O)(=O)N1Cc1cn(Cc2ccc(Cl)cc2)nn1	none (no result: NR2E3 ag-1, GASC-1 inh, DAX1 inh-1, NR2E3 ag-2)
O=C(CCCn1c(=S)[nH]c2cc3c(cc2c1=O)OCO3)NCc1cccc(Cl)c1	NR2E3 ag-1 27.8 | NR2E3 agonist cf inactive | PPARg-NCOR2 ag 21.5
CCCC1=NN2C(=N)/C(=C\c3ccc(SCc4ccco4)o3)C(=O)N=C2S1	NR2E3 ag-1 20.2 (no result: SMARCA2 activ, DAX1 inh-2) | NR2E3 agonist cf inactive | PPARg-NCOR2 ag 61.0
CN(C)CCNc1ncnc2c1sc1nc(N3CCCC3)c3c(c12)CC(C)(C)OC3	none
O=C(C1=C(O)C(=O)N(CCCn2ccnc2)C1c1ccc(F)cc1)c1ccco1 (stereo not given)	NR2E3 ag-1 36.2 | NR2E3 agonist cf inactive | PPARg-NCOR2 ag inactive
Cn1c(=S)[nH]c2c(c1=O)C(C)(C)Cc1ccccc1-2	NR2E3 ag-1 38.8 | NR2E3 agonist cf 41.4 | PPARg-NCOR2 ag 34.8
CCC1(C)Cc2ccccc2-c2[nH]c(=S)[nH]c(=O)c21 (stereo not given)	NR2E3 ag-1 31.2 | NR2E3 agonist cf 19.6 | PPARg-NCOR2 ag inactive
N#Cc1c(-c2ccco2)c2c([nH]c1=S)CCCC2	NR2E3 ag-1 38.7 | NR2E3 agonist cf inactive | PPARg-NCOR2 ag 22.6
CC(C)Cc1c2c([nH]c(=S)c1C#N)CCCC2	NR2E3 ag-1 38.2 | NR2E3 agonist cf 33.8 | PPARg-NCOR2 ag 35.9
CC[C@H](C)Cc1cn([C@@H](CCCN=C(NC(=O)OC(C)(C)C)NC(=O)OC(C)(C)C)C(=O)NCCCCCCCCCCC(=O)N2CCN(C(=O)OC(C)(C)C)CC2)nn1	none (no result: SMARCA2 activ, DAX1 inh-2)

Screens: PubChem BioAssay, several laboratories
